Sampled rows, rich in hits. Any-hit rate of the full collection: about 2.3%.
MCL1-BIM inh: MCL1-BIM-BH3 interaction inhibition (human); Q07820; GST-MCL1 / FITC-Bim-BH3 fluorescence polarization; hit rate 0.68% among 320,000; AID 2057; inhibition, % at 10.9 µM;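 active = inhibition above the mean inhibition of all tested compounds plus 3 SD, set per campaign, cut at about 40% in these data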;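 also: 0% = DMSO wells and 100% = unlabeled Bim-BH3 peptide control; higher means more loss of mP so more displacement of Bim peptide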
Target sequence (Q07820 whole entry, looked up): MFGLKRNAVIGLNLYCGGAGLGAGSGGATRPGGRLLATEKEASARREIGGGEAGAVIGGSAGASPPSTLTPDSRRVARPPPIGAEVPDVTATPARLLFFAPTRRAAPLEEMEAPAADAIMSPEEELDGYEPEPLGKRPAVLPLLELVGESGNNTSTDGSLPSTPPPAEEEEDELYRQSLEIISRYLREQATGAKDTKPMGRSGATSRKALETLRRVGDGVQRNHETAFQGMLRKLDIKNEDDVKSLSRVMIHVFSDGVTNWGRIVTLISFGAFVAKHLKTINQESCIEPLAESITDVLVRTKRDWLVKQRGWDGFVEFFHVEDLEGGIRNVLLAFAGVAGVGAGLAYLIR
Mcl1 Noxa PPI: disrupts binding of human Mcl-1 to Noxa peptide. Q07820. TR-FRET Mcl-1/Noxa peptide binding, 2 h. inhibition, % at 21.7 µM. hit rate 1.5% among 220,000. AID 1022;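 active = compounds that cut the protein-peptide binding signal by more than 50% relative to plate controls in a single-dose test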;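 also: His-tagged Mcl-1 with rhodamine Noxa BH3 peptide and terbium anti-His antibody; 0% = Mcl-1 plus Noxa peptide wells and 100% = peptide-only wells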
Bim-Mcl-1: human Bim-Mcl-1 interaction inhibition. Bead-based flow cytometry, Bim peptide-Mcl-1 binding. inhibition, % at 10 µM. hit rate 0.1% among 190,000; in the data active = inhibition above about 40%;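 also: 0% = no compound tracer wells and 100% = peptide blocker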
T cell modulator: T cell immune modulators affecting CD8 T cell-vesicle binding | 2C CD8+ T cell-vesicle binding, flow cytometry; stronger effect = lower value | response (vesicle binding), % at 7 µM | hit rate 0.068% among 330,000;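 active = response, share of CD8 T cells binding vesicles, and their 90th percentile fluorescence all below set limits, cut at about 80% in these data, passing the limit was not always enough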;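 also: values below 100% mean blocked vesicle binding to the CD8+ T cells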
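Benchmarks: naked versus QL9-loaded vesicles / Assay system: purified 2C TCR transgenic mouse naive CD8+ T cells / Technique: high-throughput flow cytometry with anti-B7-1 and anti-CD8 staining / Timing: Cell–vesicle co-incubation 1.5 h at 37 °C, staining 20 min on ice / Read-out: percent CD8+ FL2 mean versus row control / Probe or stimulus: QL9-loaded Drosophila micro-vesicles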
Pemphigus Ab inh: inhibitors of pemphigus antibody binding to human desmoglein-3 | P32926 | DSG3-coupled beads, scFv-anti-DSG3-GFP binding, flow cytometry; stronger effect = lower value | binding (percent of control), % at 10 µM | hit rate 0.48% among 310,000;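 active = binding more than 3 SD below its plate's average and above zero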
Mcl1 Bid PPI: disrupts binding of human Mcl-1 to Bid peptide. Q07820. TR-FRET Mcl-1/Bid-Dy647 peptide binding, 1536-well. inhibition, % at 21.7 µM. hit rate 0.97% among 220,000;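 active = compounds that cut the binding signal by more than half at the single screening dose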;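 also: His-tagged Mcl-1 with europium anti-His antibody binding Bid BH3 peptide; 0% = Mcl-1 plus peptide wells and 100% = peptide-only wells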
The depositor's hits bear a star; i = inactive; . = not tested or not shown.

SMILES | MCL1-BIM inh | Mcl1 Noxa PPI | Bim-Mcl-1 | T cell modulator | Pemphigus Ab inh | Mcl1 Bid PPI
CN(C)CC1CCCCC1OC(=O)c1ccc(Cl)cc1 (centres undefined) | -7.2 | 8.0 | -5.0 | 208.7 | 112.6 | 13.7
NC(=O)c1c(NC(=O)c2ccncc2)sc2c1CCCCCC2 | 7.3 | . | . | 207.7 | 118.4 | .
CC(C)Sc1ccc(C(=O)Nc2ccc(F)cc2F)cn1 | 3.0 | 4.0 | 3.0 | 125.5 | 68.1* | -48.7
COc1ccccc1C(=O)NCCN1CCCC1 | . | . | . | . | 102.8 | .
Clc1ccc(/C=N/c2c(-c3ccco3)nc3ccccn23)cc1 | 47.0* | 49.7 | 3.0 | 527.8 | 99.1 | -43.7
Oc1cccc(Nc2nc(O)c(/C=C3\C=Nc4ccccc43)s2)c1 | -106.6 | 62.3* | . | 442.5 | 78.3 | -55.1
O=C(O)c1cccc(S(=O)(=O)Nc2ccccc2C(=O)NCCc2ccccc2)c1 | 4.7 | . | . | 173.4 | 17.1* | .
CCN(C(=O)Cn1c(=O)oc2ccccc21)c1cccc(C(F)(F)F)c1 | -1.8 | 16.4 | -2.0 | 51.6* | 112.5 | -19.5
COc1ccc(C(=O)Nc2ccc(NC(=O)c3cnccn3)cn2)cc1 | -0.3 | -9.7 | 3.0 | 394.1 | 71.7* | 9.5
O=C(Nc1cccc(-c2cn3cccnc3n2)c1)c1ccc2c(c1)OCO2 | 0.6 | 57.0* | -1.0 | 631.6 | 129.3 | 41.2
CC(=O)N1CCOc2ccc(S(=O)(=O)N3CCC(C)CC3)cc21 | -3.8 | . | . | 307.4 | 104.6 | .
O=C(Nc1nc2ccccc2s1)c1cccc(S(=O)(=O)N2CCc3ccccc32)c1 | -2.5 | -23.8 | . | 379.2 | 87.7 | -5.4
Cc1ccc2c(CC(=O)OCc3cc(=O)n4c(n3)sc3ccccc34)coc2c1 | 23.0 | 39.5 | 0.0 | 522.2 | 101.1 | -34.1
Cn1c(SCC(=O)NC2CCCCC2)nnc1-c1cc2cc(Cl)ccc2o1 | -2.0 | 6.9 | 3.0 | 206.0 | 63.6* | 12.2
O=S(=O)(Nc1ccc(N=Nc2ccc(O)c3ccccc23)cc1)c1ccccc1 | 2.7 | 58.8* | 1.0 | 239.6 | 120.7 | -29.2
COCc1cc(C)n(CC(=O)Nc2ccc(Cl)cc2Cl)c(=O)c1C#N | -1.7 | -4.7 | -2.0 | 159.4 | -3.1* | -26.2
C=CCNC(=S)Nc1sc2c(c1C(N)=O)CCCC2 | 8.1 | 4.4 | . | 47.1* | 101.5 | -86.0
CCN(CC(=O)Nc1c(F)cccc1F)C(=O)c1nc2nc(C)cc(C)n2n1 | . | . | . | . | 100.0 | .
CC(C)NC(=O)N(C)C[C@H]1Oc2ccc(NS(=O)(=O)c3ccccc3)cc2C(=O)N([C@H](C)CO)C[C@H]1C | . | . | . | 61.8* | 106.7 | .
N#Cc1c(-c2cccnc2)c2c([nH]c1=S)CCCC2 | -4.2 | 46.1 | 1.0 | 192.7 | 102.0 | -41.3
CSCCC(NC(=O)c1ccccc1)C(=O)NCCCn1nc(C)cc1C (centres undefined) | -11.6 | . | . | 371.5 | . | .
O=C(O)CCN1C(=O)/C(=C\c2ccc(OCc3ccccc3)c(OCc3ccccc3)c2)SC1=S | 4.4 | . | . | 347.0 | 97.5 | .
Cc1ccc(CC(=O)O/N=C(\N)c2ccncc2)cc1 | -3.7 | . | . | 302.6 | 99.9 | .
O=C(O)[C@@H](c1ccccc1)N1Cc2ccccc2C1=O | -2.5 | 16.2 | 0.0 | 623.5 | 102.7 | 98.2*
CCN(CC)S(=O)(=O)c1ccc(C(=O)OC2CCCCC2CN(C)C)cc1 (centres undefined) | 2.4 | -3.7 | -3.0 | 406.7 | 101.9 | 50.9*
SMILES | MCL1-BIM inh | Mcl1 Noxa PPI | Bim-Mcl-1 | T cell modulator | Pemphigus Ab inh | Mcl1 Bid PPI
Cn1c(NCCc2ccccc2)cc(=O)n(C)c1=O | 1.3 | -4.1 | -3.0 | 386.8 | 107.4 | -24.3
O=C(Nc1ccc(N2CCCC2)cc1)c1cccc(F)c1 | 3.9 | 67.4* | -1.0 | 665.1 | 94.9 | -34.5
O=c1[nH]cc(COCC(F)CCl)c(=O)[nH]1 (centres undefined) | 0.4 | 20.9 | . | 224.9 | 72.4* | -58.0
O=C(CSc1nnc(NC2CCCCC2)s1)N1CCOCC1 | -20.3 | . | . | 140.8 | 102.6 | .
Cc1cc(SCc2ccc(Br)cc2)nc(=O)[nH]1 | -4.8 | . | . | 367.2 | 117.1 | .
O=S1(=O)c2ccccc2N=NN1Cc1cc(Cl)cc(Cl)c1 | 17.1 | 98.9* | -3.0 | i | . | 48.8
CCN(C(=O)COC(=O)C(c1ccccc1)c1ccccc1)c1c(N)n(Cc2ccccc2)c(=O)[nH]c1=O | . | . | . | . | 110.8 | .
